proKLK7 act: activators of human kallikrein-7 zymogen. P49862. purified proKLK7, EDANS-DABCYL substrate fluorescence; 100% is mature enzyme control, 0% vehicle. activation, % at 7 µM. actives 0.9% (n = 370,000);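 active = activation above the mean of all tested compounds plus 3 SD, computed per campaign excluding outliers beyond control limits, cut at about 13% in these data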
DDE Tn6 FP inh: disrupts Tn6 cyclic peptide binding to fibrin D-Dimer-E complex | actives 0.21% (n = 370,000) | P02675 | Fibrin DD(E) TRITC-Tn6 fluorescence polarization displacement | inhibition, % at 8.3 µM | AID 720509;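 active = inhibition above a per-campaign cutoff: mean of compounds within control limits plus 3 SD, cut at about 15% in these data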
PLC-gamma1 inh: PLC-gamma1 (human) inhibition, primary screen. inhibition, % at 12.2 µM. actives 0.84% (n = 370,000). AID 720700. purified PLC-gamma1, fluorogenic substrate, fluorescence. P19174; in the data active = inhibition above about 9.5%
Tn7 DDE FP: disrupts Tn7 cyclic peptide binding to fibrin D-Dimer-E complex; FP displacement of FITC-Tn7 peptide from fibrin DD(E); 0% = median of compound wells per plate; inhibition, % at 8.3 µM; actives 0.13% (n = 370,000); AID 720508;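 active = inhibition above the mean of compounds falling within the control limits plus 3 SD of them, cut at about 14% in these data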
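Assay system: Human fibrin DD(E) protein | Medium: Tris buffer with calcium and detergent, pH 7.8 | Reagent: 0.1 µM fluorescent Tn7 | Compound dosing: Single point at 8.3 µM | Times: 10 min preincubation, 3 h with tracer, room temperature | Detection: Fluorescence polarization of the labelled Tn7 tracer | Controls: Aha-Tn7 high control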
PLCb3 inh: PLC-beta3 (human) inhibition, primary screen | Q01970 | Purified PLC-beta3, fluorogenic substrate, fluorescence | inhibition, % at 12.2 µM | actives 0.18% (n = 370,000); in the data active = inhibition above about 11%
NRP1-CendR mod: modulators of CendR peptide binding to human neuropilin-1; O14786; FAM-RPARPAR peptide binding to NRP-1, fluorescence polarization; inhibition, % at 25 µM; actives 0.85% (n = 360,000); AID 602438;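 active = inhibition or corrected inhibition above about 18%, plus a signal ratio from 0.5 to 1.5, limit read from the data, passing the limit was not always enough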
KLK7 act conf: confirmation of human kallikrein-7 zymogen activators; shares compounds with proKLK7 act; purified proKLK7, EDANS-DABCYL substrate fluorescence; scaled: vehicle 0, mature enzyme 100; activation, % at 7 µM; actives 68% (n = 3,200);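 active = activation, as change over the incubation, above the mean of all tested compounds plus 3 SD, cut at about 13% in these data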
EDANS interfere: counter-screen for kallikrein-7 activators: EDANS-DABCYL optical interference. activation, % at 7 µM. shares compounds with proKLK7 act. EDANS-DABCYL substrate fluorescence interference, no enzyme, 4 h; solvent 0%, active enzyme control 100%. actives 80% (n = 3,200). AID 686952;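 active = activation above the all-compound mean plus 3 SD, ignoring values outside control-based bounds, cut at about 4.8% in these data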;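 also: value is the 4 h activation minus the activation read at time zero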
Each line names hits and unclear results; the compound was inactive in the other large screens (follow-up assays come after a bar, where shown). The list is not random: actives were taken first. Their share in the collection is about 3%.

O=C(NCC(=O)N(CC1CCCO1)C(C(=O)NC1CCCCC1)c1ccc(F)cc1)c1ccco1 (stereo unspecified)	none
Clc1ccc(-c2cn3cccnc3n2)cc1	proKLK7 act 22 | KLK7 act conf 53 | EDANS interfere 69
CC(C)CC1NC(=O)c2cc(Cl)ccc2-n2c1nc1cc(F)ccc1c2=O (stereo unspecified)	none (no result: NRP1-CendR mod)
CCOC(=O)c1cc(-c2cc3ccccc3o2)nc2c1c(=O)[nH]c(=O)n2CCOC	proKLK7 act 18.7 | KLK7 act conf inactive | EDANS interfere inactive
COC(=O)[C@]12C[C@H](CC(=O)NCC34CC5CC(CC(C5)C3)C4)C(=O)N(Cc3cccc4ccccc34)C1=C[C@H](COCc1ccccc1)O[C@@H]2C	none (no result: NRP1-CendR mod)
N#Cc1nc(-c2cccs2)oc1N1CCOCC1	proKLK7 act 15 | KLK7 act conf 40 | EDANS interfere 49
Cc1ccc(C)c(SCC(=O)NC(=O)NCc2ccccc2)c1	none
C=CCCC(=O)N[C@H]1CC[C@@]23CCCN2C(=O)CCC[C@H]3[C@H]1C	none (no result: proKLK7 act, NRP1-CendR mod)
COC(=O)[C@]12C[C@H](CC(=O)N3CCN(C(=O)C4CC4)CC3)C(=O)N(CCc3ccc(OC)c(OC)c3)C1=C[C@H](C(C)C)O[C@@H]2C1CC1	none (no result: NRP1-CendR mod)
CCC[C@H]1[C@@H](NS(=O)(=O)c2ccccc2[N+](=O)[O-])CC[C@@]23CCCN2C(=O)CCC[C@@H]13	none (no result: proKLK7 act, NRP1-CendR mod)
O=C(CNS(=O)(=O)c1cccs1)N1CCN(c2ncccn2)CC1	none (no result: NRP1-CendR mod)
CCOC(=O)CC(=O)CSc1nc(-c2cccnc2)cc(C)c1C#N	proKLK7 act 33.9 | KLK7 act conf 115.5 | EDANS interfere 122.7
C=CCN1C(C(=O)OC)CN(Cc2cn(Cc3ccc(Cl)cc3)nn2)CCS1(=O)=O (stereo unspecified)	none (no result: NRP1-CendR mod)
O=C(Nc1nccs1)c1ccc(N2CCOCC2)c([N+](=O)[O-])c1	proKLK7 act 13 | KLK7 act conf inactive | EDANS interfere inactive
CSC1=Nc2ccccc2N=C(N2CCCC2)C1	none (no result: NRP1-CendR mod)
CCCNC(=O)c1ccc2c(=O)c(O)c(-c3ccc(F)cc3)[nH]c2c1	none (no result: proKLK7 act, DDE Tn6 FP inh, PLC-gamma1 inh, Tn7 DDE FP, PLCb3 inh)
COc1cc2c(c(OC)c1O)C(=O)CO2	none
CC(C)OC(=O)CC(=O)CSc1nc2c(cc1C#N)CCC2	proKLK7 act 22 | KLK7 act conf 90 | EDANS interfere 92
COc1ccc(-n2c(O)c(/C=N/NS(=O)(=O)c3ccc(C)c([N+](=O)[O-])c3)c3ccccc3c2=O)cc1OC	proKLK7 act 15 | KLK7 act conf 41 | EDANS interfere 44
CCOCCOC(=O)C1=C(C)NC2=C(C(=O)CC(c3cccs3)C2)C1c1ccsc1 (stereo unspecified)	proKLK7 act 90 | KLK7 act conf inactive | EDANS interfere inactive
CCOC(=O)c1ccc(NC(=O)CSc2nc(SC)ns2)cc1	none
Cc1ccc2nc(NC(=O)c3ccc(Cl)s3)sc2c1	none
CCCN1C(=O)c2ccccc2NC1c1ccc(O)c(OCC)c1 (stereo unspecified)	proKLK7 act 14 | KLK7 act conf inactive | EDANS interfere 6.7
Cc1ccnc(Sc2ccc([N+](=O)[O-])cc2[N+](=O)[O-])n1	none
CNC(=S)N/N=C(\C)c1ccc2c(c1)OCO2	none
COc1cc2c(cc1OC)C(C1C(=O)CC(C)(C)CC1=O)N(C(=O)CCl)CC2 (stereo unspecified)	proKLK7 act 124 | KLK7 act conf inactive | EDANS interfere 15
O=c1oc2c(CN3CCN(CCO)CC3)c(O)ccc2cc1-c1ccccn1	proKLK7 act 60 | KLK7 act conf 70 | EDANS interfere 82
COc1ccc(S(=O)(=O)N2CCN(C3CCCCCCC3)CC2)cc1	none
Cc1ccc(CSc2nnc(-c3n[nH]c4c3CCC4)n2N)cc1	none (no result: NRP1-CendR mod)
Cc1coc2c(C)c3oc(=O)c(CCC(=O)NCCCN4CCCC4=O)c(C)c3cc12	none
CCC(=O)N1CCc2cc(Br)c(S(=O)(=O)N3CCCC(C(=O)NC(C)(C)C)C3)cc21 (stereo unspecified)	none (no result: NRP1-CendR mod)
C#Cc1cccc(OC[C@@H](O)CN2CCC(C(O)(c3ccccc3)c3ccccc3)CC2)c1	none (no result: NRP1-CendR mod)
CC(C)NCC(O)c1ccc(O)c(O)c1 (stereo unspecified)	proKLK7 act 34.7 | KLK7 act conf 46.2 | EDANS interfere 51.0
CC[C@]12c3[nH]c4cc(-c5ccco5)ccc4c3CCN1C(=O)[C@@H](CC(=O)NCc1ccco1)C[C@@H]2C(=O)N1CCN(C(=O)C2CC2)CC1	proKLK7 act 100.0 | KLK7 act conf 66.5 | EDANS interfere 93.1
COc1ccccc1C(=O)Oc1ccc2ccc(=O)oc2c1	proKLK7 act 356.2 | KLK7 act conf 692.8 | EDANS interfere 694.3
Cn1c(C(=O)O)cc2c(=O)n3ccccc3nc21	proKLK7 act 58.3 | KLK7 act conf 70.5 | EDANS interfere 78.6
CCc1ccc(/C=C2\Oc3c(ccc(O)c3CN3CCN(CCO)CC3)C2=O)cc1	proKLK7 act 28.4 | KLK7 act conf inactive | EDANS interfere 6.5
CC(C)(C)NC(=O)C1CCC(CNc2c(N3CCCCC3)c(=O)c2=O)CC1 (stereo unspecified)	none
O=C(Nc1nncs1)C12CC3CC(CC(C3)C1)C2	none
CCCCC1C(C#N)=C(C)NC2=C1C(=O)CC(C)(C)C2 (stereo unspecified)	proKLK7 act 41 | KLK7 act conf 22 | EDANS interfere 25
Cc1c(O)ccc2c(-c3ccccc3)cc(=O)oc12	none
Cc1cc(/C=C2\SC(=S)N(C)C2=O)c(C)n1-c1cccc(O)c1	none
Cc1c(NC(=O)c2cccs2)cccc1NC(=O)c1cccs1	none
Cc1ccc(S(=O)(=O)c2ccc(Cl)cc2)cc1S(=O)(=O)N1CCN(C)CC1	none
CC[C@]12c3[nH]c4cc(-c5ccco5)ccc4c3CCN1C(=O)[C@@H](CC(=O)NCc1ccc(OC)c(OC)c1)C[C@@H]2C(=O)N1CCN(C(=O)C2CC2)CC1	proKLK7 act 122.2 | KLK7 act conf 72.2 | EDANS interfere 83.6
COC(=O)C1CCN(C(=O)CN2CCC(C(=O)c3ccc(C)cc3)CC2)CC1	none (no result: NRP1-CendR mod)
CCCN1C(=O)c2ccccc2NC1c1ccc(Cl)c(Cl)c1 (stereo unspecified)	none
CCOC(=O)c1[nH]c2ccc(OC)cc2c1NC(=O)CCN1CCC(C)CC1	proKLK7 act 21.5 (no result: NRP1-CendR mod) | KLK7 act conf inactive | EDANS interfere 6.8
